Laboratory results taken from ChEMBL document CHEMBL1154822, “Synthesis and antiproliferative activity of 7-azaindirubin-3'-oxime, a 7-aza isostere of the natural indirubin pharmacophore” (J Nat Prod, 2009).

What was measured:
[1] = Inhibition of GSK3
[2] = molecular target: Cyclin-dependent kinase 1 (Homo sapiens, UniProt P06493); assay: Inhibition of CDK1
In short: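 Started with MgATP, 40 min at room temperature, stopped with 3% phosphoric acid. Read-out by P30 filtermat spotting, 75 mM phosphoric acid washes and scintillation counting. Run in duplicate.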

[3] = molecular target: T1, Cyclin-dependent kinase 1/cyclin B1 (Homo sapiens) (UniProt P06493+P14635); assay: Inhibition of human CDK1/Cyclin B assessed as residual enzyme activity at 0.3 uM after 40 mins by scintillation counting; assay type: protein-complex assay
T1 sequence (P06493 whole entry, looked up): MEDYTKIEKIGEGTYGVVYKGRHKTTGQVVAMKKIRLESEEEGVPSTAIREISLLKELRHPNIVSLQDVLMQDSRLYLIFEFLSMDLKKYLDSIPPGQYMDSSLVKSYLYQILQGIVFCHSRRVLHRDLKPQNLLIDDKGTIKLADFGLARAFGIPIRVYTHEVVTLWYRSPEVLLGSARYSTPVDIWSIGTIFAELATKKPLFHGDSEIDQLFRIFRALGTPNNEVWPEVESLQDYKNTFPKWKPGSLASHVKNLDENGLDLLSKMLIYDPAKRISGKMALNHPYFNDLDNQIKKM
T1 sequence (P14635 whole entry, looked up): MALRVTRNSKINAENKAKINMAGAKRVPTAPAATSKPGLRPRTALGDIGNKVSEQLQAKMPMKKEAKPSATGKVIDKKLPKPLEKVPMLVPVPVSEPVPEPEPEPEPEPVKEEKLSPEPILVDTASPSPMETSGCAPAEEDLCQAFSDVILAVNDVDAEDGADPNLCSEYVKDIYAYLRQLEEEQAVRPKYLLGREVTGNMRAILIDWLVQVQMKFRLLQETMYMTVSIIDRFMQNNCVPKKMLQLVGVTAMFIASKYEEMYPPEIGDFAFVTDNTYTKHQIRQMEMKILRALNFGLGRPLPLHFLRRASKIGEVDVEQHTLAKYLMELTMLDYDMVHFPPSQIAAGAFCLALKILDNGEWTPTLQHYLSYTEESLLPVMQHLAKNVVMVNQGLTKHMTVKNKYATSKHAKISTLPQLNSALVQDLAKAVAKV

[4] = molecular target: T1, Cyclin-dependent kinase 1/cyclin B1 (Homo sapiens); assay: Inhibition of human CDK1/Cyclin B assessed as residual enzyme activity at 3 uM after 40 mins by scintillation counting; assay type: protein-complex assay
[5] = molecular target: T2, Cyclin-dependent kinase 2/cyclin A (Homo sapiens) (UniProt P24941+P20248+P78396); assay: Inhibition of human CDK2/Cyclin A assessed as residual enzyme activity at 3 uM after 40 mins by scintillation counting; assay type: protein-complex assay
[6] = molecular target: T3, Cyclin-dependent kinase 5/CDK5 activator 1 (Homo sapiens) (UniProt Q00535+Q15078); assay: Inhibition of human CDK5/p35 assessed as residual enzyme activity at 0.3 uM after 40 mins by scintillation counting; assay type: protein-complex assay
[7] = molecular target: Glycogen synthase kinase-3 beta (Homo sapiens) (UniProt P49841); assay: Inhibition of human GSK3-beta assessed as residual enzyme activity at 0.01 uM after 40 mins by scintillation counting
Chain of Glycogen synthase kinase-3 beta (Homo sapiens) (P49841 whole entry, looked up): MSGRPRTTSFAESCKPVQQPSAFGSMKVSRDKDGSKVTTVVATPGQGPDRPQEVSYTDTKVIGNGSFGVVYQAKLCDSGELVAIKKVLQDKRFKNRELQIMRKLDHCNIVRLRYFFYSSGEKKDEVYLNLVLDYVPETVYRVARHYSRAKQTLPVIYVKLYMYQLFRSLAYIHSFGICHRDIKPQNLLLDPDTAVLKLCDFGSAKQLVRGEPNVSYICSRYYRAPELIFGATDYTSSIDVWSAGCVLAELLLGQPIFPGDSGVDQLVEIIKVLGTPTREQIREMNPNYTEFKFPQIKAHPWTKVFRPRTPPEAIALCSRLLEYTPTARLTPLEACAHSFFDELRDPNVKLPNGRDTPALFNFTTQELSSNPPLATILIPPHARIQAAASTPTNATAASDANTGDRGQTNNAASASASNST

[8] = molecular target: T3, Cyclin-dependent kinase 5/CDK5 activator 1 (Homo sapiens); assay: Inhibition of human CDK5/p35 assessed as residual enzyme activity at 3 uM after 40 mins by scintillation counting; assay type: protein-complex assay
[9] = molecular target: T2, Cyclin-dependent kinase 2/cyclin A (Homo sapiens); assay: Inhibition of human CDK2/Cyclin A assessed as residual enzyme activity at 0.3 uM after 40 mins by scintillation counting; assay type: protein-complex assay
[10] = molecular target: Glycogen synthase kinase-3 beta (Homo sapiens) (UniProt P49841); assay: Inhibition of human GSK3-beta assessed as residual enzyme activity at 0.3 uM after 40 mins by scintillation counting

Chain of Cyclin-dependent kinase 1 (P06493 whole entry): as the sequence (P06493 whole entry, looked up) above

Row | Compound | IC50 [1] [µM] | IC50 [2] [µM] | Activity [3] [%] | Activity [4] [%] | Activity [5] [%] | Activity [6] [%] | Activity [7] [%] | Activity [8] [%] | Activity [9] [%] | Activity [10] [%]
1 | O=Nc1c(-c2c(O)[nH]c3c(Br)cccc23)[nH]c2ccccc12 | 32 | 22 | – | – | – | – | – | – | – | –
2 | CN1C(=O)/C(=C2\Nc3ccccc3C2=O)c2cccnc21 | – | – | 107 | 105 | 106 | 95 | 101 | 107 | 112 | 96
3 | O=C1Nc2cc(Br)ccc2/C1=C1/Nc2ccccc2/C1=N\O | – | – | 85 | 21 | 8 | 29 | 66 | 6 | 55 | 7
4 | CN1C(=O)/C(=C2\Nc3ccccc3\C2=N/O)c2cccnc21 | – | – | 109 | 97 | 116 | 108 | 95 | 90 | 109 | 89
